The text below walks through data of paper PMC3053052 (Neuropeptides, 2010).

The test system of one assay is STAR and TSPO. The note with it: systemic alcohol administration; ref Herman et al., 2006; cited from earlier work.
In assay [1] the target is T1, vascular NPY receptors (mainly Y1 subtype), rat testis (Rattus norvegicus, UniProt P21555).
T1 sequence (P21555 1-382): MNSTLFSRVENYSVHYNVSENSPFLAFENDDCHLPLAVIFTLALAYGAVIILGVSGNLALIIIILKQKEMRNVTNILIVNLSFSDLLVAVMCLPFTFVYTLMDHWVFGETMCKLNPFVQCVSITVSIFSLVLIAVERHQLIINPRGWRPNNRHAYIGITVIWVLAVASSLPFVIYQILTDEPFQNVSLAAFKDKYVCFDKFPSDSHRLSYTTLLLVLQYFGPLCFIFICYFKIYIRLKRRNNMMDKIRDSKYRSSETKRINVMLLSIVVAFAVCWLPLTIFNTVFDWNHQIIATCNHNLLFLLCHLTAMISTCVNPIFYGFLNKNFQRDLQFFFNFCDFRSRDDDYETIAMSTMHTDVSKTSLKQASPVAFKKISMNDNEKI
The assay can be described thus: Competition binding. The note with it: 25 nM cold PYY; ^125I-PYY 10,000 cpm/100 μl (22.5 pM); rat testis sections.

Assay [2] deals with NPY receptors in seminiferous tubules. The assay can be described thus: In vitro NPY receptor autoradiography, ^125I-PYY binding to seminiferous tubules. On the set-up: species or system rat. The note with it: surrounding seminiferous tubules; 22.5 pM ^125I-PYY, 2,000 Ci/mmol. A digest of the protocol: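 Serial sections of rat testis incubated with 125I-PYY (10,000 cpm/100 μl, 2,000 Ci/mmol, 22.5 pM). Competition run with subtype-selective ligands, including a Y5-selective PP analogue. Rat brain served as positive control. Slides were exposed to film, and signals were matched to adjacent sections stained with H&E, anti-Factor VIII (vessels) or anti-STAR (Leydig cells). Densities were quantified by computer-assisted imaging.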

The subject of the next assay is T response to hCG. The assay can be described thus: Plasma testosterone response to hCG after intratesticular. It is filed as in vivo, rat. A digest of the protocol:
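Jugular-cannulated adult male rats, freely moving. Test peptide 5 μg/kg itt or vehicle under isoflurane, 1 h before hCG 1 IU/kg iv. One series pretreated with GnRH antagonist […] iv 2 h before hCG. Blood drawn before and 15, 30, 60, 90 min after hCG. Plasma T measured by commercial kit (sensitivity 0.2 ng/mL), cumulative T summed. N = 5–7; mean ± SEM; ANOVA/repeated measures.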

The test system of assay [3] is steroidogenic acute regulatory (STAR) protein. The experiment in a line: Leydig cell STAR protein level after itt NPY. Format: in vivo, rat. The note with it: Leydig cells, Western blot. A digest of the protocol: (§1)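 Decapitation 1 h later. Leydig cells were isolated by collagenase dispersion and Percoll gradient, then lysed in RIPA. 25 μg protein per lane was probed with anti-STAR (1:1,500; 30-kDa form) or anti-TSPO (1:1,000). ECL signal was normalised to β-actin, as % of control.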

Assay [4] deals with translocator protein (TSPO). The experiment in a line: Leydig cell TSPO level after itt NPY. It is filed as in vivo, rat. The note with it: Leydig cells, Western blot. A digest of the protocol: as §1
Another assay deals with testes. Conditions: ref Collin et al., 1998; cited from earlier work.
For the next assay, the system named is plasma LH. The note with it: ref Pierroz et al., 1999; cited from earlier work.
The test system of the next assay is explanted GnRH neurons. The note with it: ref Klenke et al., 2010; cited from earlier work.

For `CCO` [alcohol], the “STAR and TSPO concentrations” value in the assay with STAR and TSPO is “significantly decreased STAR and TSPO concentrations”.
Turning to “PYY: cold PYY used to assess non-specific binding”, the “displacement of ^125I-PYY binding to testicular blood vessels at 25 nM” value in assay [1] is listed as “Complete displacement”.
“^125I-PYY: ^125I-PYY (2,000 Ci/mmol; Anawa, Wangen, Switzerland)”: the “^125I-PYY binding (in words)” value in assay [2] was “no binding to surrounding seminiferous tubules”.
With neuropeptide Y [NPY], the “T response to hCG” value in the assay with T response to hCG (NPY 5 μg/kg itt 1 h before hCG 1.0 U/kg iv, at all times studied (15, 30, 60, 90 min), P<0.01 vs vehicle, N = 5-7/point (Fig. 1)) is listed as “markedly (P<0.01) blunted the T response to hCG at all times studied”. The “basal plasma T levels” value in the assay on T response to hCG (NPY 5 μg/kg itt, 1 h, vs vehicle, P<0.01, N = 5-7/point (Fig. 1)) is on record as “significantly (P<0.01) decreased basal plasma T levels”. The “cumulative plasma T after hCG” value in the assay with T response to hCG (vehicle pre-treatment, NPY 5 μg/kg itt, hCG 1 U/kg iv, cumulative T 15, 30, 60 and 90 min after hCG, mean ± SEM, N = 5-7, P<0.01 vs itt vehicle (22.20 ± 3.25)) was 10.60 ± 0.98R ^a ng T/ ml. Besides, in [3], the “changes in STAR levels (in words)” value was “inconsistent and did not reach statistical significance”. The “changes in TSPO levels (in words)” value in assay [4] was “inconsistent and did not reach statistical significance”. For the same molecule, in the assay on testes, the “vasoconstriction in the testes” value is “reported to cause vasoconstriction in the testes”. Moreover, the “plasma LH levels” value in the assay on plasma LH is “lower plasma LH levels”. In addition, the “neuronal activity of explanted GnRH neurons” value in the assay on explanted GnRH neurons is “inhibits the neuronal activity of explanted GnRH neurons”.
